KCNQ1 inh – inhibitors of human KCNQ1 potassium channel | CHO-K1 KCNQ1, FluxOR thallium flux fluorescence; stronger effect = higher value | B-score at 10 µM | hit rate 1.3% among 310,000;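 active = compounds whose thallium flux B-score, printed positive for inhibition, exceeds three library SD while starting fluorescence stays within three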;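 note: channel opened by potassium depolarization with thallium stimulus after 20 min compound exposure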
KCNK3 block – human KCNK3 channel inhibition, primary screen; CHO-KCNK3 thallium flux, FluxOR fluorescence; stronger effect = lower value; O14649; hit rate 0.84% among 340,000; B-score at 10 µM;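 active = B-score under library mean minus 4 SD, starting fluorescence ratio at most library mean plus 5 SD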;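 note: more negative B-score means stronger inhibition of thallium flux through KCNK3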
KCNQ1 act – potentiates or activates the human KCNQ1 potassium channel. CHO-K1 KCNQ1, thallium flux FluxOR fluorescence; stronger effect = higher value. P51787. B-score at 10 µM. AID 2648. hit rate 0.35% among 310,000;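 active = fluorescence ratio B-score, a plate-corrected score, at least three library SD, with initial intensity B-score within 5 SD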
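System: Stable KCNQ1 CHO-K1 line | Incubation: 90 min dye loading and 20 min compound exposure, both at room temperature | Measure: Ratio B score | Medium: Assay buffer for compound exposure, DMSO matched across wells | Compound dosing: Single-concentration screen | Probe or stimulus: K+/Tl+ depolarizing stimulus | Measured by: Kinetic FluxOR fluorescence, 10 s baseline plus 110 s post-stimulus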
KCNK9 block – blocks the human KCNK9 two-pore domain potassium channel; Q9NPC2; HEK293 KCNK9, FluxOR thallium flux fluorescence; stronger effect = lower value; B-score at 10 µM; hit rate 1.2% among 310,000; AID 488922;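 active = ratio B-score over 3 SD below the library mean, with starting fluorescence within 5 SD of its mean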;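 note: negative B-score means less thallium flux so channel inhibition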
hERG protect – hERG (human) protection from proarrhythmic block; CHO-hERG, FluxOR thallium flux, dofetilide IC70 present; activation (rescue from dofetilide block), less the hit threshold, % at 10 µM; Q12809; hit rate 0.51% among 310,000;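 active = activation above the mean of controls blocked by dofetilide plus 5 SD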;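 note: thallium influx through hERG after potassium depolarization seen as dye fluorescence rise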
PHOSPHO1 inh – inhibitors of human PHOSPHO1 phosphatase; Q8TCT1; recombinant PHOSPHO1, absorbance phosphatase assay; inhibition, % at 13.3 µM; hit rate 1.1% among 290,000; AID 1565; in the data active = inhibition above about 60%
KCNQ1 inh valid – confirmation of human KCNQ1 potassium channel inhibitors; hit rate 93% among 1,600; inhibition, % at 10 µM; KCNQ1 cell line, FluxOR thallium flux fluorescence; AID 588353; shares compounds with KCNQ1 inh;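 active = primary screen active, with duplicate mean exceeding buffer control mean plus 3 SD of buffer wells, cut at about 28% in these data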
CHO Tl flux – counter-screen for KCNQ1 inhibitors: effect in parental CHO cells; shares compounds with KCNQ1 inh; parental CHO-K1, FluxOR thallium flux fluorescence ratio; stronger effect = lower value; zero means no signal rise above baseline; fluorescence ratio (Tl flux) at 10 µM; hit rate 21% among 1,600;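 active = mean of duplicate thallium-flux fluorescence ratios in parental host cells more than 5 SD below the buffer control mean, cut at about 0.38 in these data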;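 note: ratio is peak minus minimum fluorescence divided by baseline fluorescence; actives read low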
KCNQ1 APC inh – blocks human KCNQ1 current in automated patch clamp. calls only at 10 µM. AID 624120. KCNQ1-CHO cells. shares compounds with KCNQ1 inh. hit rate 20% among 490;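 active = KCNQ1 current drop exceeding 3 SD of negative control wells, seen in both duplicate runs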;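 note: steady state current during a 2 s step from -80 to +40 mV; negative values mean current inhibition and positive values mean potentiation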
KCNQ2 spec – rat KCNQ2 inhibition in KCNQ1 inhibitor specificity screen; shares compounds with KCNQ1 inh; KCNQ2 cells, FluxOR thallium flux fluorescence; inhibition, % at 10 µM; hit rate 71% among 1,600;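 active = mean percent inhibition of the KCNQ2 thallium signal more than 5 SD above the buffer-only control wells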;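 note: KCNQ2 expressed in CHO cells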
KCNQ1-KCNE1 inh – human KCNQ1/KCNE1 inhibition in KCNQ1 specificity screen; shares compounds with KCNQ1 inh; KCNQ1/KCNE1 cells, FluxOR thallium flux fluorescence; inhibition, % at 10 µM; hit rate 77% among 1,600; AID 652147;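 active = mean percent inhibition of duplicate wells above the buffer-only control mean plus 3 SD of those controls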
Hits are given with their value; 0 = inactive; - = no result shown; + = active, no number. Sampled rows, rich in hits. Any-hit rate of the full collection: about 4%.

SMILES | KCNQ1 inh | KCNK3 block | KCNQ1 act | KCNK9 block | hERG protect | PHOSPHO1 inh | KCNQ1 inh valid | CHO Tl flux | KCNQ2 spec | KCNQ1-KCNE1 inh | others
Cc1ccc(C)c(N(CC(=O)N(C)C)S(C)(=O)=O)c1 | 0 | 0 | 0 | 0 | 0 | 0 | - | - | - | -
CCOC(=O)C1CCN(C(=O)C(CCSC)NC(=O)c2ccccc2OC)CC1 (stereo unspecified) | - | 0 | - | - | - | - | - | - | - | -
O=C(NC(=S)N1CCOCC1)C12CC3CCC(CC(C3)C1)C2 | 0 | 0 | 0 | 0 | 0 | 0 | - | - | - | -
COc1ccc(-c2cc(C(=O)N3CCN(c4cccc(C)c4C)CC3)c3ccccc3n2)cc1OC | 8 | 0 | 0 | 0 | 0 | - | 60 | 0 | 108% | 96%
c1ccc(CCNc2ncnc3ccccc23)cc1 | 8 | 0 | 0 | 0 | 0 | 0 | 139.0 | 0 | 84.3% | 110.0% | KCNQ1 APC inh=0
CCc1nc(N2CCCCC2)c2oc3ccccc3c2n1 | 0 | 0 | 0 | 0 | 0 | 0 | - | - | - | -
O=C(NC(Cc1c[nH]c2ccccc12)C(=O)O)c1cccs1 (stereo unspecified) | 0 | 0 | 0 | 0 | 0 | 0 | - | - | - | -
Clc1ccc2[nH]c3c(NCC4CCCO4)ncnc3c2c1 (stereo unspecified) | 8 | - | 0 | 0 | 0 | 0 | 106 | 0 | 90% | 0 | KCNQ1 APC inh=+
Cc1onc(-c2ccccc2Cl)c1C(=O)NCc1cccnc1 | 0 | 0 | 0 | 0 | 0 | 0 | - | - | - | -
c1ccc(CN(Cc2ccco2)C(c2ccncc2)c2nnnn2C2CCCC2)cc1 (stereo unspecified) | 0 | 0 | 0 | 0 | 0 | 0 | - | - | - | -
CCN(CC)CC(=O)Nc1sc(C)cc1C(=O)c1ccc(C)cc1 | 7 | 0 | 0 | 0 | 0 | 0 | 117.5 | 0 | 90.7% | 153.5% | KCNQ1 APC inh=0
COc1ccc(-c2cc(-c3nnc(COC(=O)c4ccc(O)cc4)o3)c3ccccc3n2)cc1OC | 9 | 0 | 0 | 0 | 0 | 0 | 104 | 0 | 98% | + | KCNQ1 APC inh=0
Cc1ccc(C)c(NC(=S)NCCSc2ccc(Cl)cc2)c1 | 8 | 0 | 0 | 0 | 0 | 0 | 122 | 0 | 90% | 122% | KCNQ1 APC inh=0
Cc1noc(C)c1C(=O)Nc1sc(C)c(-c2ccccc2)c1C#N | 9 | 0 | 0 | 0 | 0 | 0 | 107 | 0 | 81% | 70% | KCNQ1 APC inh=0
CCSCCc1nnc(NC(=O)Nc2cccc(C(F)(F)F)c2)s1 | 9 | 0 | 0 | 0 | 0 | 0 | 64.5 | 0 | 0 | 0
CC(=O)Nc1ccc(N/C=C/C(=O)c2ccc(C)o2)cc1 | 0 | 0 | 0 | 0 | 0 | 0 | - | - | - | -
CCOc1ccc(C(=O)Nc2cccc3cccnc23)cc1 | 0 | 0 | 0 | 0 | 0 | 0 | - | - | - | -
CCN1/C(=C\c2ccc3cc(C)ccc3[n+]2CC)Sc2cc(C)c(C)cc21 | 17 | 0 | 0 | 0 | 0 | 0 | 169.5 | 0.259 | 0 | 0
CCN1C(=O)C(CC(=O)Nc2ccc(Br)cc2)N(CCCc2ccccc2)C1=S (stereo unspecified) | 8 | 0 | 0 | 0 | 0 | 0 | 140 | 0.33 | 115% | 196%
CC1CCCN(CCCOc2ccc(Cl)cc2Br)C1 (stereo unspecified) | 0 | 0 | 0 | 0 | 0 | 0 | - | - | - | -
COc1cc(OC)cc(C(=O)Nc2nc(CC(=O)NCCc3ccccc3)cs2)c1 | 15 | 0 | 0 | 0 | 0 | - | 48 | 0 | 111% | 103%
COc1ccccc1NC(=O)c1sc2ncn(Cc3cccc4ccccc34)c(=O)c2c1C | 0 | 0 | 0 | 0 | 0 | 0 | - | - | - | -
OCC[C@H]1C[C@H](O)[C@@H](O)[C@]2(CCc3ccccc3CO2)O1 | - | 0 | - | - | - | - | - | - | - | -
CCC(=O)N1CCN(c2ccc(NC(=O)c3cc4ccccc4o3)cc2Cl)CC1 | 0 | 0 | 0 | 0 | 0 | 0 | - | - | - | -
